Screening data as filed in PubChem BioAssay.
DDE Tn6 FP inh: inhibitors of Tn6 peptide binding to human fibrin DD(E); P02675; Fibrin DD(E) TRITC-Tn6 fluorescence polarization displacement; inhibition, % at 8.3 µM; 0.21% of 370,000 active; AID 720509;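 active = inhibition above a per-campaign cutoff: mean of compounds within control limits plus 3 SD, cut at about 15% in these data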;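 note: 0% = median of all compound wells on the plate and 100% = blocking peptide control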
Target sequence (P02675 whole entry, looked up): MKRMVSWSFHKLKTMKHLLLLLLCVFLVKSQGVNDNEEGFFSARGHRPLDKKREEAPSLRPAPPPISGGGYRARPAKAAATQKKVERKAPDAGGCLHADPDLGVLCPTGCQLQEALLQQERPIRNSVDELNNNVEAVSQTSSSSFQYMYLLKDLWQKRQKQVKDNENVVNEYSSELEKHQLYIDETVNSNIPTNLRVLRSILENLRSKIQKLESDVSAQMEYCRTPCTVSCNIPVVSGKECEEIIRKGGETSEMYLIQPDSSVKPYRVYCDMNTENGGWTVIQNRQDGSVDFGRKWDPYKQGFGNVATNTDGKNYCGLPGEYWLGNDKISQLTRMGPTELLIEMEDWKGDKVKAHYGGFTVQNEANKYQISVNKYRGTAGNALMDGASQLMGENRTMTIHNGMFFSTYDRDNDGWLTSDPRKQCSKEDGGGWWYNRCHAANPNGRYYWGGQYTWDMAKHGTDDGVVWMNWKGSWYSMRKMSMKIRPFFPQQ
TCR-CD3 inh: human TCR-CD3 binding inhibition. TAMRA-labeled TCR probe fluorescence, biochemical. inhibition, % at 9.4 µM. 0.37% of 360,000 active; in the data active = inhibition above about 19%;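 note: recombinant mutant TCR 2C K166C tagged with TAMRA read by polarization; 0% = receptor in buffer alone and 100% = receptor with positive control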
mABHD4 FP: inhibits mouse alpha/beta hydrolase domain 4. Q8VD66. purified mABHD4, FP-Rh probe fluorescence polarization. inhibition, % at 8.92 µM. 0.54% of 370,000 active. AID 720543;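 active = inhibition exceeding the mean over every tested compound plus 3 SD, cut at about 30% in these data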;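 note: 0% = plate median of compound wells and 100% = S159A mutant with DMSO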
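Assay system: wild-type mouse ABHD4 protein; compound: single nominal dose of 8.92 µM, 0.89% DMSO final; schedule: 45 min + 60 min at 25 °C; measured by: FP readout, ex 525 nm / em 598 nm; evaluation: % inhibition of FP-Rh probe binding versus controls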
SIAE inh: blocks human sialic acid acetylesterase; SIAE FP-Rh probe binding, fluorescence polarization; inhibition, % at 9.66 µM; 0.69% of 370,000 active; AID 1053197;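 active = inhibition above a cutoff: mean of compounds within the control limits plus 3 SD of those, cut at about 17% in these data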;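 note: 0% = plate median of compound wells and 100% = probe without SIAE protein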
HTRA1 inh: blocks human HTRA1 serine peptidase; Q92743; inhibition, % at 5.96 µM; AID 504803; recombinant HTRA1, FP-rhodamine activity-based probe, fluorescence polarization; 0.5% of 340,000 active; in the data active = inhibition above about 36%;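 note: 0% = enzyme with DMSO and 100% = wells lacking enzyme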
DDE Tn7 FP inh: inhibitors of Tn7 peptide binding to human fibrin DD(E) | FP displacement of FITC-Tn7 peptide from fibrin DD(E); 0% = median of compound wells per plate | inhibition, % at 8.3 µM | 0.13% of 370,000 active | AID 720508;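 active = inhibition above the mean of compounds falling within the control limits plus 3 SD of them, cut at about 14% in these data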;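 note: 0% = plate median of compound wells and 100% = 10 µM Aha-Tn7 peptide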
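Assay system: human fibrin DD(E). Input: DD(E) 2 µM final. Medium: Tris buffer with calcium and detergent, pH 7.8. Compound dosing: single point at 8.3 µM. Timing: 10 min plus 3 h, room temperature. Technique: fluorescence polarization of the labelled Tn7 tracer. Read-out: percent inhibition. Replicates: singlicate testing.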
ABHD4 confirm: ABHD4 (mouse) inhibition, FP confirmation; AID 720658; 55% of 1,800 active; shares compounds with mABHD4 FP; inhibition, % at 8.92 µM; purified mABHD4, FP-Rh probe fluorescence polarization;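 active = mean inhibition across replicates above the hit cutoff set in the primary screen, cut at about 30% in these data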;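 note: 0% = wild-type ABHD4 with DMSO and 100% = catalytically dead S159A mutant with DMSO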
Numbers without * were called inactive; / = no result shown. A selection: hits, their analogues and other compounds. The true share with any hit is near 1.8%.

SMILES	DDE Tn6 FP inh	TCR-CD3 inh	mABHD4 FP	SIAE inh	HTRA1 inh	DDE Tn7 FP inh	ABHD4 confirm
Cc1[nH]c(C)c2c(=O)n(Cc3ccccc3Cl)ncc12	-7	-1	7	8	/	-3	/
CCOc1ccc2c(c1)C(=O)c1cc(OCC(=O)O)ccc1-2	0	2	2	-9	1	-6	/
CN1C(=O)C[C@@](C#N)(C(=O)NCC(F)(F)F)[C@H]1c1ccccc1	6	/	0	10	/	1	/
O=C1NC(=O)/C(=C\c2ccc(O)cc2O)S1	-5	17	30*	-2	17	-7	3
CC(C)(C)c1ccc(-c2cc(NC(=O)Cc3c[nH]c4ccccc34)ccc2Nc2cccnc2)cc1	5	-4	41*	11	/	5	55*
Cc1ccc(C)c(NC(=O)CN2C(=O)CCSc3ccccc32)c1	-4	/	6	3	/	-4	/
Cc1ccccc1CNC(=O)c1cccc2c1C(=O)N(Cc1cccnc1)C2	-9	/	-6	2	/	3	/
COc1ccc(CCNC(=O)CSc2ccccc2)cc1OC	1	-1	-3	7	-2	-3	/
Oc1cccc2c(NC(=S)Nc3ccc(OC(F)F)cc3)cccc12	2	-3	34*	14	16	-8	11
COc1ccc(C(=O)Nc2cc3c(cc2C(=O)O)OCCCO3)c(OC)c1	-1	5	35*	-30	-16	-4	55*
C=CCN1C(=O)CSC1=Nc1ccc(O)cc1	-9	2	3	13	-1	-2	/
COc1ccc(N2C(=O)CC(Nc3ccc(C)cc3)C2=O)cc1 (configuration not stated)	6	-5	9	10	3	5	/
Cc1cccc(Nc2nc(NCc3ccco3)c3ccccc3n2)c1	-18	6	39*	23*	-25	2	46*
COc1cccc(N2CCN(c3ncnc4c3[nH]c3ccccc34)CC2C)c1 (configuration not stated)	-2	-1	15	11	/	2	/
COc1ccc2ccccc2c1/C=N/Nc1ccc(Cl)c(C(=O)O)c1	-2	10	37*	14	7	-4	52*
CCCCNc1c(-c2ccc(SC(C)CC)cc2)nc2ccccn12 (configuration not stated)	-1	4	40*	11	-1	1	69*
CCC(=O)OCCCN1C(=O)CCC12CCC(C)CC2 (configuration not stated)	2	/	0	-7	/	2	/
O=C(/C=C/c1ccco1)c1cccnc1	-1	18	36*	15	3	3	-3
COc1ccc2nc(-n3c(O)c(C4=c5ccccc5=NC4=O)[nH]c3=S)sc2c1	-1	0	52*	3	30	5	169*
O=C(COc1ccccc1)Nc1nc2cc3c(cc2s1)OCO3	-4	5	36*	-9	-3	-1	40*
COc1cc(/C=C2\SC(=O)N(c3cccc(Cl)c3)C2=O)cc([N+](=O)[O-])c1O	3	7	37*	1	13	2	41*
Cc1nc(NC2CCCC2)c2nnn(Cc3ccccc3)c2n1	3	/	-3	3	/	-1	/
COc1ccc(NC(=O)C(c2cc3c(cc2[N+](=O)[O-])OCO3)N2CCN(C=O)CC2)cc1 (configuration not stated)	1	2	31*	9	5	0	0
O=C1S/C(=C\c2ccc(O)c([N+](=O)[O-])c2)C(=O)N1c1ccccc1Cl	6	7	55*	-5	8	1	44*
Cc1cccc(OCCC(=O)Nc2ccc(N3CCOCC3)cc2N2CCOCC2)c1	3	-1	35*	-3	1	-8	-16
SMILES	DDE Tn6 FP inh	TCR-CD3 inh	mABHD4 FP	SIAE inh	HTRA1 inh	DDE Tn7 FP inh	ABHD4 confirm
O=C(COC(=O)CNC(=O)c1ccccc1F)Nc1ccc2[nH]c(=O)[nH]c2c1	0	0	4	3	3	-6	/
CCOC(=O)C1=C(SCC)c2cc3c(n2C1=O)CCCC3	0	-3	36*	0	35	2	75*
CCN(CC)S(=O)(=O)c1cccc(-c2nnc(SCC(N)=O)n2C)c1	-2	2	-4	-4	4	5	/
CC1(C)CC(=O)C/C(=N/Nc2nc3ccccc3s2)C1	6	-2	30*	11	21	-4	27
CCOc1cc(S(=O)(=O)n2cc(-c3ccc(F)cc3)c(N)n2)cc(OCC)c1OCC	-7	7	49*	-2	-36	-7	65*
O=C(CSc1ccc(-c2ccco2)nn1)c1cccc([N+](=O)[O-])c1	1	16	31*	11	18	-8	0
CC(C)(C)CC(C)(C)c1ccc(OCCOCC[N+](C)(C)Cc2ccccc2)cc1	4	3	36*	2	16	3	44*
COc1ccc(OC)c(C2Nc3c(Cl)ccc(C(=O)O)c3C3C=CCC32)c1 (configuration not stated)	-1	0	47*	6	16	-2	22
C[C@@H]1O[C@@H](n2c3ccc(Cl)cc3c3ccc4c5cc(Cl)ccc5[nH]c4c32)[C@H](O)[C@H](O)[C@H]1O	-15	/	-1	-10	/	-9	/
CNc1ccc(/C=C(\CCC(=O)O)c2nc3ccccc3s2)cc1[N+](=O)[O-]	-10	1	47*	-14	8	1	54*
O=S1(=O)c2ccc(Br)cc2OC[C@@H](Cc2ccccc2)N1Cc1cn(Cc2ccc(Cl)cc2)nn1	2	/	-8	-1	/	-1	/
Cc1cc(C)c(C#N)c(SCc2ccccc2)n1	-3	-2	-13	-8	-12	0	/
C=CC[C@@]1(c2ccc(Br)cc2OC)Oc2ccccc2-c2nccnc21	-4	/	-5	0	/	-1	/
COC(=O)C1=C(C)N(Cc2cccc(C(F)(F)F)c2)C(=NCc2ccc3c(c2)OCO3)NC1c1ccc(Cl)cc1 (configuration not stated)	-9	9	40*	-3	/	-7	82*
